This is an account of results in ChEMBL document CHEMBL1141257, “Solanapyrone analogues from a Hawaiian fungicolous fungus” (J Nat Prod, 2007).

Values after ≈ are worked out from the molar mass of the structure shown. Active and inactive are the calls of the source. No cut-off for these calls is given here.

In assay [1] the test system is Staphylococcus aureus. Nature of the assay: Antibacterial activity against Staphylococcus aureus ATCC 25923 at 50 ug/disk after 4 days. In kind it is functional. Particulars: for zone of inhibition at 50 µg/disc: ATCC 25923, 96 h, read-out: IZ. The procedure, abridged:
(§1)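 Standard agar disk diffusion assay with 50 μg loaded per disk. Zones were read after 4 days as clear zones of inhibition in mm. For S. aureus, the zone of reduced growth was also measured in mm.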

Another assay concerns Escherichia coli. Nature of the assay: […] activity against Escherichia coli ATCC 25922. In kind it is functional, organism-based. The procedure, abridged:
as §1

The test system of assay [2] is Candida albicans. Put plainly: Antifungal activity against Candida albicans ATCC 14053. The format is functional. The method in brief: as §1
The subject of assay [3] is Candida albicans. Put plainly: Antifungal activity against Candida albicans ATCC 14053 at 50 ug/disk. The format is functional. Particulars: read-out: IZ. The procedure, abridged:
as §1

Assay [4] concerns Aspergillus flavus. Put plainly: Antifungal activity against Aspergillus flavus NRRL 6541 at 200 ug/disk after 4 days. The format is functional. As to conditions: NRRL 6541, 96 h, read-out: IZ. The procedure, abridged:
(§2)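 Disk diffusion assay with 200 μg applied per disk; the diameter of the growth-inhibition zone was read in mm, and persistence of the zone was followed over 4 days.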

Assay [5] deals with Fusarium verticillioides. Nature of the assay: Antifungal activity against Fusarium verticillioides NRRL 25457. In kind it is functional, organism-based. The procedure, abridged: (§3)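 Disk diffusion assay against the fungus with 200 μg of compound per disk; zones of inhibition were read and followed over 4 days. A further evaluation reported MIC and IC50 values, with the antifungal standard run under the same protocols.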

Assay [6] concerns Fusarium verticillioides. Nature of the assay: Antifungal activity against Fusarium verticillioides NRRL 25457 at 200 ug/disk after 4 days. The format is functional. As to conditions: NRRL 25457, 96 h, read-out: IZ. The method in brief: as §2
Assay [7] relates to Staphylococcus aureus. Nature of the assay: Antibacterial activity against Staphylococcus aureus ATCC 25923 assessed as zone of reduced growth at 50 ug/disk after 4 days. The format is functional. Particulars: ATCC 25923, 96 h, read-out: IZ. The procedure, abridged:
as §1

The test system of assay [8] is Aspergillus flavus. Nature of the assay: Antifungal activity against Aspergillus flavus NRRL 6541. In kind it is functional, organism-based. The method in brief:
as §3

Turning to `COc1cc([C@@]2(C)[C@H]3[C@H](C=C[C@H]2C)CCC[C@@H]3C)oc(=O)c1CO`, the result in the assay on Staphylococcus aureus [1], in the assay with Escherichia coli and with Candida albicans [2] was inactive.
As to `C[C@H]1CCC[C@@H]2C=C[C@H](C)[C@@](C)(C3=CC(=O)/C(=C/N)C(=O)O3)[C@H]12`, the result in the assay on Staphylococcus aureus [1], with Escherichia coli and in the assay with Candida albicans [2] was inactive.
Take `CCCCC[C@@H](O)[C@H]1C(=O)O[C@H](C)[C@@H](O)/C=C/C=C/C=C/C=C/C=C(\C)[C@@H](O)C[C@H](O)C[C@H](O)C[C@H](O)C[C@H](O)C[C@H](O)C[C@@H]1O` [FILIPIN]: the zone of inhibition at 50 µg/disc with Candida albicans [3] is 23 mm.
Regarding `COc1cc([C@@]2(C)[C@@H]3[C@@H](C)CCC[C@@H]3C=C[C@@H]2C)oc(=O)c1C=O` [SOLANAPYRONE J], the zone of inhibition at 200 µg/disc in the assay with Aspergillus flavus [4] and with Fusarium verticillioides [6] was 30 mm each time. The MIC in the assay with Fusarium verticillioides [5] (Fusarium verticillioides, NRRL 25457) is 24 µg/mL (≈ 72.6 µM); against Aspergillus flavus [8] (Aspergillus flavus, NRRL 6541) it was 20 µg/mL (≈ 60.5 µM). Besides, the IC50 with Fusarium verticillioides [5] (Fusarium verticillioides, NRRL 25457, read-out: IC50) turned out to be 15 µg/mL (≈ 45.4 µM); with Aspergillus flavus [8] (Aspergillus flavus, NRRL 6541, read-out: IC50) it was 8.6 µg/mL (≈ 26 µM). Besides, the values for the zone of inhibition at 50 µg/disc in the assay with Staphylococcus aureus [1] and with Staphylococcus aureus [7] were 17 mm and 21 mm, respectively. For the same molecule, the “inhibition zone (IZ)” value with Candida albicans [2] came out at 19 mm.
For the molecule `C[C@H]1CCC[C@@H]2C=C[C@H](C)[C@@](C)(C3=CC(=O)/C(=C\NCCO)C(=O)O3)[C@H]12` [SOLANAPYRONE K], in the assay on Staphylococcus aureus [1], the zone of inhibition at 50 µg/disc was found to be 9 mm. For the same molecule, the “inhibition zone (IZ)” value in the assay on Candida albicans [2] worked out at 13 mm.
Turning to NYSTATIN [listing 1 of 2 here], the results for the IC50 in the assay on Fusarium verticillioides [5] and in the assay with Aspergillus flavus [8] were 3 µg/mL and 5 µg/mL, respectively.
As to NYSTATIN [listing 2 of 2 here], the MIC in the assay with Fusarium verticillioides [5] and in the assay with Aspergillus flavus [8] was 10 µg/mL each time.
